Measured values: ChEMBL document CHEMBL3397000, “Rapid synthesis of 4-arylchromenes from ortho-substituted alkynols: A versatile access to restricted isocombretastatin A-4 analogues as antitumor agents” (Eur J Med Chem, 2015)

Columns and labels:
[1] = Cytotoxicity against human HCT116 cells after 72 hrs by CellTitre-Blue assay; type: functional; conditions: HCT-116, 72 h
MDA-MB-231 = assay: Cytotoxicity against human MDA-MB-231 cells after 72 hrs by CellTitre-Blue assay; type: functional; conditions: MDA-MB-231, 72 h
How it was run: (§1)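 ATCC lines grown in DMEM (4.5 g/L glucose) with 10% FCS and 1% glutamine at 37 °C, 5% CO₂. Seeded at 5×10³ cells/well and cultured 24 h. Compound added from DMSO (final <0.1%) for 72 h. Resazurin (CellTiter-Blue) added for 2 h, then fluorescence read at ex 560/em 590 nm. IC50 is the 50% fluorescence drop versus untreated cells, in triplicate.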

[2] = Cytotoxicity against human H1299 cells after 72 hrs by CellTitre-Blue assay; type: functional; conditions: NCI-H1299, 72 h; how it was run: as §1
[3] = Inhibition of sheep brain tubulin polymerization by DAPI staining-based fluorescence assay; parameters: species or system Ovis aries
How it was run: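 Tubulin was purified by two assembly–disassembly cycles and held at ~2–3 mg/mL in MES assembly buffer with MgCl₂, EGTA and GTP, pH 6.6. Assembly was followed continuously at 37 °C by DAPI fluorescence. IC50 is the concentration halving the maximum assembly rate versus the no-compound rate; mean of three experiments. Reference agents were run the same day.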

K562 = assay: Cytotoxicity against human K562 cells after 72 hrs by CellTitre-Blue assay; type: functional; conditions: K562, 72 h
How it was run: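 Cells were kept in RPMI 1640 with 10% FCS and 1% glutamine, humidified, 37 °C, 5% CO₂. Plated at 5×10³ cells/well, grown 24 h, then exposed 72 h to compound delivered in DMSO (below 0.1% final). Viability was read by resazurin reduction over 2 h (fluorescence ex 560, em 590 nm). IC50 is the 50% signal loss relative to untreated wells; triplicate runs.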

Ovis aries = species on record: Ovis aries; assay: Inhibition of sheep brain tubulin polymerization at 10 uM by DAPI staining-based fluorescence assay
[4] = Cytotoxicity against human HCT116 cells at 10 uM after 72 hrs by CellTitre-Blue assay; type: functional; conditions: HCT-116, 72 h

Q: Which GI50 [1] does the source give for `COc1ccc2c(c1N)OCCC2c1cc(OC)c(OC)c(OC)c1` (stereo not drawn) here?
A: The GI50 was 50 nM.

Q: What about the GI50 (MDA-MB-231) of the same compound?
A: The GI50 was 65 nM.

Q: What about the GI50 [2] of the same compound?
A: Its GI50 is 60 nM.

Q: And the IC50 [3]?
A: The IC50 was 4100 nM.

Q: What about the GI50 (K562) of the same compound?
A: Its GI50 is 70 nM.

Q: For `COc1ccc2c(c1Br)OCC=C2c1cc(OC)c(OC)c(OC)c1`, which inhibition (Ovis aries) is on record?
A: The inhibition was < 10%.

Q: And the GI50 [1]?
A: The GI50 was 300 nM.

Q: Which inhibition (Ovis aries) does the source give for `COc1cc(C2=CCOc3ccc(-c4ccccc4)cc32)cc(OC)c1OC` here?
A: Its inhibition is < 10%.

Q: And the GI50 [1]?
A: Its GI50 is 400 nM.

Q: For `COc1ccc2c(c1O)OCC=C2c1cc(OC)c(OC)c(OC)c1`, which GI50 [1] is on record?
A: The GI50 was 10 nM.

Q: And the GI50 (MDA-MB-231)?
A: Its GI50 is 25 nM.

Q: And the GI50 [2]?
A: Its GI50 is 15 nM.

Q: And the IC50 [3]?
A: Its IC50 is 3700 nM.

Q: And the GI50 (K562)?
A: Its GI50 is 32 nM.

Q: Which GI50 [1] does the source give for `COc1ccc(/C=C\c2cc(OC)c(OC)c(OC)c2)cc1O` [COMBRETASTATIN A4] here?
A: The GI50 was 2.1 nM.

Q: What about the GI50 (MDA-MB-231) of the same compound?
A: The GI50 was 3.2 nM.

Q: What about the GI50 [2] of the same compound?
A: The GI50 was 5.1 nM.

Q: And the IC50 [3]?
A: The IC50 was 1400 nM.

Q: What about the GI50 (K562) of the same compound?
A: Its GI50 is 4.3 nM.

Q: For `COc1cc(C2=CCOc3cc(CO)ccc32)cc(OC)c1OC`, which inhibition (Ovis aries) is on record?
A: Its inhibition is < 10%.

Q: What about the inhibition at 10 µM [4] of the same compound?
A: The inhibition at 10 µM was < 10%.

Q: Which inhibition (Ovis aries) does the source give for `COc1cc(C2=CCOc3cc(F)ccc32)cc(OC)c1OC` here?
A: The inhibition was < 10%.

Q: And the inhibition at 10 µM [4]?
A: Its inhibition at 10 µM is < 10%.

Q: For `COc1ccc2c(c1O)OCCC2c1cc(OC)c(OC)c(OC)c1` (stereo not drawn), which GI50 [1] is on record?
A: Its GI50 is 75 nM.

Q: What about the GI50 (MDA-MB-231) of the same compound?
A: The GI50 was 60 nM.

Q: What about the GI50 [2] of the same compound?
A: The GI50 was 80 nM.

Q: And the IC50 [3]?
A: Its IC50 is 6200 nM.

Q: And the GI50 (K562)?
A: Its GI50 is 75 nM.

Q: Which GI50 [1] does the source give for `C=C(c1ccc(OC)c(O)c1)c1cc(OC)c(OC)c(OC)c1` here?
A: Its GI50 is 2.2 nM.

Q: What about the GI50 (MDA-MB-231) of the same compound?
A: The GI50 was 4.1 nM.

Q: And the GI50 [2]?
A: Its GI50 is 5 nM.

Q: What about the IC50 [3] of the same compound?
A: The IC50 was 2200 nM.

Q: What about the GI50 (K562) of the same compound?
A: The GI50 was 5.2 nM.

Q: Which results are given for `COc1ccc2c(c1N)OCC=C2c1cc(OC)c(OC)c(OC)c1`?
A: GI50 [1]: 50 nM; GI50 (MDA-MB-231): 65 nM; GI50 [2]: 60 nM; IC50 [3]: 5000 nM; GI50 (K562): 60 nM
